Results as given in ChEMBL document CHEMBL5303300, “EUbOPEN Chemogenomics Library - Multiplex” (2023).
“And” between values parts separate entries of the source, which are not always exact repeats. Equal values may be shown once.

Tested on: U2OS
Assay: Multiplex assay against U2OS
Type: toxicity, cell-based
Conditions: human, number of replicates 2
In short: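 Values for tubulin, mitochondrial-mass and membrane-permeability phenotypes are per cents of cells with healthy nuclei. These cells were identified by CellPathfinder machine-learning gating of live cells that had been stained at seeding with Hoechst33342, BioTracker Green Microtubule Cytoskeleton Dye, MitoTracker Red and Annexin V Alexa Fluor 680 and imaged on a CQ1 microscope at 37°C and 5% CO2 after compound addition. The gating first set Hoechst high-intensity objects apart from normal cells, then split normal cells into healthy, pyknosed or fragmented nuclei, and pyknosed cells into mitotic or apoptotic.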

[1] = 12 h, 1 µM, compound concentration 1 uM
[2] = 12 h, 10 µM, compound concentration 10 uM
[3] = 24 h, 1 µM, compound concentration 1 uM
[4] = 24 h, 10 µM, compound concentration 10 uM
[5] = 48 h, 1 µM, compound concentration 1 uM
[6] = 48 h, 10 µM, compound concentration 10 uM

In the case of `O=C1Nc2ccc(C(=O)c3ccco3)cc2C1=Cc1cc(Cl)c(O)c(Cl)c1` [GW406108X], the “Population Apoptotic (%)” value [1] was 25% and 65%, the “Population Fragmented Nuclei (%)” value [1] was 11% and 2% and the “Population Healthy Nuclei (%)” value [1] was 76% and 87%. For the same compound, the “Population Hoechst High Intensity Objects (%)” value [1] was 0%, the “Population Membrane Permeable-Phenotype (%)” value [1] was 3% and 0% and the “Population Mitochondria Different-Phenotype (%)” value [1] was 0%. For the same compound, the “Population Mitotic Cells (%)” value [1] was 75% and 34%, the “Population Normal (%)” value [1] was 100% and the “Population Pyknosed Nuclei (%)” value [1] was 11% and 9%. For the same compound, the “Population Tubulin-Different-Phenotype (%)” value [1] was 76% and 82%, the “Population Apoptotic (%)” value [2] was 83% and 47% and the “Population Fragmented Nuclei (%)” value [2] was 12% and 4%. For the same compound, the “Population Healthy Nuclei (%)” value [2] was 69% and 85%, the “Population Hoechst High Intensity Objects (%)” value [2] was 0% and the “Population Membrane Permeable-Phenotype (%)” value [2] was 0% and 1%. For the same compound, the “Population Mitochondria Different-Phenotype (%)” value [2] was 0%, the “Population Normal (%)” value [2] was 100% and the “Population Pyknosed Nuclei (%)” value [2] was 18% and 10%. For the same compound, the “Population Tubulin-Different-Phenotype (%)” value [2] was 52% and 87%, the “Population Apoptotic (%)” value [3] was 40% and 64% and the “Population Fragmented Nuclei (%)” value [3] was 4% and 2%. For the same compound, the “Population Healthy Nuclei (%)” value [3] was 85% and 88%, the “Population Hoechst High Intensity Objects (%)” value [3] was 0% and the “Population Membrane Permeable-Phenotype (%)” value [3] was 10% and 1%. For the same compound, the “Population Mitochondria Different-Phenotype (%)” value [3] was 2% and 0%, the “Population Mitotic Cells (%)” value [3] was 60% and 35% and the “Population Normal (%)” value [3] was 100%. The “Population Pyknosed Nuclei (%)” value [3] was 10% and 8%, the “Population Tubulin-Different-Phenotype (%)” value [3] was 75% and 79% and the “Population Apoptotic (%)” value [4] was 87% and 43%. The “Population Fragmented Nuclei (%)” value [4] was 8% and 5%, the “Population Healthy Nuclei (%)” value [4] was 73% and 82% and the “Population Hoechst High Intensity Objects (%)” value [4] was 0%. The “Population Membrane Permeable-Phenotype (%)” value [4] was 0% and 1%, the “Population Mitochondria Different-Phenotype (%)” value [4] was 0% and the “Population Normal (%)” value [4] was 100%. For the same compound, the “Population Pyknosed Nuclei (%)” value [4] was 17% and 12%, the “Population Tubulin-Different-Phenotype (%)” value [4] was 51% and 90% and the “Population Apoptotic (%)” value [5] was 33% and 48%. For the same compound, the “Population Fragmented Nuclei (%)” value [5] was 6% and 1%, the “Population Healthy Nuclei (%)” value [5] was 79% and 89% and the “Population Hoechst High Intensity Objects (%)” value [5] was 0%. The “Population Membrane Permeable-Phenotype (%)” value [5] was 2% and 1%, the “Population Mitochondria Different-Phenotype (%)” value [5] was 2% and 0% and the “Population Mitotic Cells (%)” value [5] was 66% and 51%. The “Population Normal (%)” value [5] was 100% and 99%, the “Population Pyknosed Nuclei (%)” value [5] was 13% and 8% and the “Population Tubulin-Different-Phenotype (%)” value [5] was 85% and 83%. The “Population Apoptotic (%)” value [6] was 90% and 51%, the “Population Fragmented Nuclei (%)” value [6] was 1% and 6% and the “Population Healthy Nuclei (%)” value [6] was 79% and 83%. For the same compound, the “Population Hoechst High Intensity Objects (%)” value [6] was 0%, the “Population Membrane Permeable-Phenotype (%)” value [6] was 2% and the “Population Mitochondria Different-Phenotype (%)” value [6] was 2% and 1%. For the same compound, the “Population Normal (%)” value [6] was 100%, the “Population Pyknosed Nuclei (%)” value [6] was 18% and 10% and the “Population Tubulin-Different-Phenotype (%)” value [6] was 66% and 90%.
`CS(=O)(=O)c1ccc(C(=O)Nc2cc(F)c(F)c(COc3cc(F)c(Br)cc3CN3CC[C@H](O)C3)c2)c(Cl)c1.O=CO` was tested, and the “Population Apoptotic (%)” value [1] was 71% and 68%, the “Population Hoechst High Intensity Objects (%)” value [1] was 0% and the “Population Normal (%)” value [1] was 100%. The “Population Apoptotic (%)” value [2] was 51% and 52%, the “Population Healthy Nuclei (%)” value [2] was 28% and the “Population Hoechst High Intensity Objects (%)” value [2] was 0%. For the same compound, the “Population Normal (%)” value [2] was 99% and 100%, the “Population Apoptotic (%)” value [3] was 60% and 78% and the “Population Hoechst High Intensity Objects (%)” value [3] was 0%. For the same compound, the “Population Normal (%)” value [3] was 100%, the “Population Apoptotic (%)” value [4] was 88% and 86% and the “Population Hoechst High Intensity Objects (%)” value [4] was 0%. The “Population Normal (%)” value [4] was 100% and 99%, the “Population Apoptotic (%)” value [5] was 60% and 89% and the “Population Healthy Nuclei (%)” value [5] was 85%. For the same compound, the “Population Hoechst High Intensity Objects (%)” value [5] was 1% and 0%, the “Population Normal (%)” value [5] was 98% and 100% and the “Population Apoptotic (%)” value [6] was 98% and 90%. For the same compound, the “Population Healthy Nuclei (%)” value [6] was 14% and 6%, the “Population Hoechst High Intensity Objects (%)” value [6] was 1% and 3% and the “Population Normal (%)” value [6] was 98% and 96%.
For `CC(=O)O[C@H]1C(=O)[C@@]2(C)[C@H]([C@H](OC(=O)c3ccccc3)[C@]3(O)C[C@H](OC(=O)[C@H](O)[C@@H](NC(=O)c4ccccc4)c4ccccc4)C(C)=C1C3(C)C)[C@]1(OC(C)=O)CO[C@@H]1C[C@@H]2O` [PACLITAXEL], the “Population Apoptotic (%)” value [2] was 75% and 81% and 77%, the “Population Healthy Nuclei (%)” value [2] was 47% and 63% and 72% and 76% and the “Population Hoechst High Intensity Objects (%)” value [2] was 0%. The “Population Membrane Permeable-Phenotype (%)” value [2] was 6% and 3% and 4%, the “Population Mitochondria Different-Phenotype (%)” value [2] was 12% and 10% and 16% and 15% and the “Population Mitotic Cells (%)” value [2] was 25% and 18% and 22%. The “Population Normal (%)” value [2] was 100% and 99%, the “Population Pyknosed Nuclei (%)” value [2] was 11% and 18% and 15% and 13% and the “Population Tubulin-Different-Phenotype (%)” value [2] was 33% [middle of 4 runs]. The “Population Apoptotic (%)” value [4] was 72% and 57% and 74% and 78%, the “Population Healthy Nuclei (%)” value [4] was 33% and 55% and 66% and 65% and the “Population Hoechst High Intensity Objects (%)” value [4] was 2% and 0%. For the same compound, the “Population Membrane Permeable-Phenotype (%)” value [4] was 7% and 3%, the “Population Mitochondria Different-Phenotype (%)” value [4] was 27% [middle of 4 runs] and the “Population Mitotic Cells (%)” value [4] was 27% and 42% and 26% and 21%. For the same compound, the “Population Normal (%)” value [4] was 97% and 100% and 99%, the “Population Pyknosed Nuclei (%)” value [4] was 26% and 25% and 20% and the “Population Tubulin-Different-Phenotype (%)” value [4] was 21% and 19% and 36%. The “Population Apoptotic (%)” value [6] was 77% and 76% and 90% and 93%, the “Population Healthy Nuclei (%)” value [6] was 33% and 30% and 56% and 60% and the “Population Hoechst High Intensity Objects (%)” value [6] was 0%. For the same compound, the “Population Mitochondria Different-Phenotype (%)” value [6] was 38% and 42% and 41%, the “Population Normal (%)” value [6] was 100% and 99% and the “Population Pyknosed Nuclei (%)” value [6] was 35% and 28% and 32%. The “Population Tubulin-Different-Phenotype (%)” value [6] was 33% and 28% and 32% and 41%.
